# Assay results: ChEMBL document CHEMBL4765431, “Novel phthalide derivatives: Synthesis and anti-inflammatory activity in vitro and in vivo” (Eur J Med Chem, 2020)
# The source made the active and inactive calls. The calls are words filed in the database; no cut-off is given here.
# Tests used:
# RAW264.7 [1] = experiment: Inhibition of NF-kappaB activation in mouse RAW264.7 cells assessed as reduction in LPS-induced IkappaB protein degradation at 0.5 to 2 uM preincubated for 1 hr followed by LPS stimulation and measured after 30 mins by Western blotting analysis; assay type: cell-based; conditions: dose 0.5-2 µM, time 90.0 min
# Method in brief: (§1)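 Pretreatment 1 h with 0.5–2 µM, then LPS 0.5 µg/mL for 30 min. p-IκB, IκB, p-p65, p65, ERK, JNK, p38 and their phosphorylated forms, plus β-actin, detected by Western blot (RIPA lysis, SDS-PAGE, PVDF, primary 16 h at 4 °C, HRP secondary 1:5000, ECL).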
# Rattus norvegicus [2] = experiment: Antiarthritic activity in Sprague-Dawley rat model of arthritis assessed as reduction in CFA-induced inflammatory cell infiltration at 20 mg/kg, ig administered daily for 28 days starting from 14 days post-immunization and measured every 3 days by H and E staining based histopathological analysis; assay type: functional, organism-based; conditions: time 28.0 day
# Method in brief: (§2)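 AA rats (male SD, CFA intradermal into right hind paw) dosed intragastrically once daily at 20 or 40 mg/kg from day 14 to day 28. Killed after 29 days. Ankle joints fixed in 4% neutral buffered paraformaldehyde, decalcified in 10% EDTA, sectioned and H&E stained. Scored for synovial hyperplasia, inflammatory cell infiltration and cartilage destruction.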
# Rattus norvegicus [3] = experiment: Antiarthritic activity in Sprague-Dawley rat model of arthritis assessed as reduction in CFA-induced cartilage destruction at 40 mg/kg, ig […] and measured every 3 days by H and E staining based histopathological analysis; assay type: functional, organism-based
# RAW264.7 [4] = experiment: Anti-inflammatory activity in mouse RAW264.7 cells assessed as inhibition of LPS-induced iNOS protein expression preincubated for 1 hr followed by LPS stimulation and measured after 24 hrs by Western blot analysis; assay type: functional, cell-based; conditions: dose 0.5-2 µM, time 25.0 hrs
# Method in brief: (§3)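 Cells pretreated 1 h with 0.5, 1, 2 µM, then LPS 0.5 µg/mL for 24 h. iNOS, COX-2 and β-actin detected by Western blot (RIPA lysis, PVDF, primary 16 h at 4 °C, HRP secondary, ECL). Blots representative of three separate experiments.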
# RAW264.7 [5] = experiment: Anti-inflammatory activity in mouse RAW264.7 cells assessed as inhibition of LPS-induced COX-2 protein expression preincubated for 1 hr followed by LPS stimulation and measured after 24 hrs by Western blot analysis; assay type: functional, cell-based; conditions: dose 0.5-2 µM, time 25.0 hrs; method in brief: as §3
# Rattus norvegicus [6] = experiment: Antiarthritic activity in Sprague-Dawley rat model of arthritis assessed as reduction in CFA-induced inflammatory cell infiltration at 40 mg/kg, ig administered daily for 28 days starting from 14 days post-immunization and measured every 3 days by H and E staining based histopathological analysis; assay type: functional, organism-based; conditions: time 28.0 day; method in brief: as §2
# RAW264.7 [7] = experiment: Cytotoxicity against mouse RAW264.7 cells assessed as reduction in cell viability at 20 uM incubated for 24 hrs by MTT assay; assay type: cell-based; conditions: raw264.7, 24 h
# Method in brief: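 RAW264.7 cells (1 × 10^4/well, used 24 h after seeding) exposed to 20 µM for 24 h. MTT (5 mg/mL stock) added for 4 h, supernatant removed, crystals dissolved in DMSO with 10–15 min shaking, absorbance at 492 nm.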
# RAW264.7 [8] = experiment: Inhibition of MAPK signalling activation in mouse RAW264.7 cells assessed as reduction in LPS-induced ERK phosphorylation at 0.5 to 2 uM preincubated for 1 hr followed by LPS stimulation by Western blotting analysis; assay type: cell-based; conditions: dose 0.5-2 µM, TDE = time-dependent effect; method in brief: as §1
# RAW264.7 [9] = experiment: Inhibition of NF-kappaB activation in mouse RAW264.7 cells assessed as reduction in LPS-induced p65 phosphorylation at 0.5 to 2 uM preincubated for 1 hr followed by LPS stimulation and measured after 30 mins by Western blotting analysis; assay type: cell-based; conditions: dose 0.5-2 µM, time 90.0 min; method in brief: as §1
# RAW264.7 [10] = experiment: Cytotoxicity against mouse RAW264.7 cells assessed as reduction in cell viability incubated for 24 hrs in absence of LPS by MTT assay; assay type: cell-based; conditions: RAW264.7, 24 h
# RAW264.7 [11] = experiment: Antiinflammatory activity in mouse RAW264.7 cells assessed as inhibition of LPS-induced nitric oxide production at 10 uM preincubated for 1 hr followed by LPS stimulation and measured after 24 hrs by Griess reagent-based assay relative to control; assay type: functional; conditions: time 25 hrs
# Method in brief: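 RAW264.7 cells (7 × 10^4/well, used 24 h after seeding) in DMEM with 10% heat-inactivated FBS, 37 °C, 5% CO2. Pretreated 1 h with compound (10 µM screen; 0.625–10 µM dose series), then LPS 0.5 µg/mL for 24 h. Supernatant mixed 1:1 with Griess reagent, 15 min at room temperature, absorbance read at […].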
# RAW264.7 [12] = experiment: Inhibition of NF-kappaB activation in mouse RAW264.7 cells assessed as reduction in LPS-induced p65 nuclear translocation at 0.5 to 2 uM preincubated for 1 hr followed by LPS stimulation and measured after 30 mins by Western blotting analysis; assay type: cell-based; conditions: dose 0.5-2 µM, time 90.0 min
# Rattus norvegicus [13] = experiment: Antiarthritic activity in Sprague-Dawley rat model of arthritis assessed as reduction in CFA-induced cartilage destruction at 20 mg/kg, […] and measured every 3 days by H and E staining based histopathological analysis; assay type: functional, organism-based
# RAW264.7 [14] = experiment: Inhibition of MAPK signalling activation in mouse RAW264.7 cells assessed as reduction in LPS-induced JNK phosphorylation at 0.5 to 2 uM preincubated for 1 hr followed by LPS stimulation by Western blotting analysis; assay type: cell-based; conditions: dose 0.5-2 µM, TDE = time-dependent effect; method in brief: as §1
# RAW264.7 [15] = experiment: Activation of Nrf2/HO-1 signalling pathway in mouse RAW264.7 cells assessed as inhibition of LPS-induced NO production at 2 uM preincubated for 1 hr in presence of NAC followed by LPS stimulation and measured after 24 hrs by Griess reagent-based assay; assay type: cell-based; conditions: time 25.0 hrs
# Method in brief: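 Cells pretreated 1 h with or without NAC 5 mM alongside 2 µM compound, then LPS 0.5 µg/mL for 24 h. Medium NO measured by Griess reagent. Means ± SD of three independent experiments.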
# Rattus norvegicus [16] = experiment: Antiarthritic activity in Sprague-Dawley rat model of CFA-induced arthritis assessed as reduction in paw swelling at 20 to 40 mg/kg, […] and measured every 3 days; assay type: functional, organism-based; conditions: dose 20-40 mg/kg
# RAW264.7 [17] = experiment: Inhibition of MAPK signalling activation in mouse RAW264.7 cells assessed as reduction in LPS-induced p38 phosphorylation at 0.5 to 2 uM preincubated for 1 hr followed by LPS stimulation by Western blotting analysis; assay type: cell-based; conditions: dose 0.5-2 µM, TDE = time-dependent effect; method in brief: as §1
# RAW264.7 [18] = experiment: Activation of Nrf2/HO-1 signalling pathway in mouse RAW264.7 cells assessed as increase in HO-1 protein expression at 0.5 to 2 uM preincubated for 1 hr followed by LPS stimulation and measured after 24 hrs by Western blotting analysis; assay type: cell-based; conditions: filed as activator, dose 0.5-2 µM, time 25.0 hrs
# Method in brief: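 RAW264.7 cells (2 × 10^6/well, grown 24 h) pretreated 1 h with 0.5, 1, 2 µM, then LPS 0.5 µg/mL for 24 h. Lysed in RIPA with PMSF and phosphatase inhibitors, SDS-PAGE, PVDF transfer. Primary antibodies (anti-Nrf2 or anti-HO-1) 16 h at 4 °C, HRP secondary 1:5000 1 h at room temperature, ECL detection. β-actin used for normalization.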
# RAW264.7 [19] = experiment: Cytotoxicity against mouse RAW264.7 cells assessed as reduction in cell viability incubated for 24 hrs in presence of LPS by MTT assay; assay type: cell-based; conditions: RAW264.7, 24 h
compound,measurement,setting,value
COc1cc(OC)c2c(c1)C(C(O)c1ccc(OCc3ccc(F)cc3)cc1)OC2=O (centres undefined),inhibition,RAW264.7 [1],Active
same,Activity,Rattus norvegicus [2],Active
same,Activity,Rattus norvegicus [3],Active
same,inhibition,RAW264.7 [4],Dose-dependent effect
same,inhibition,RAW264.7 [5],Dose-dependent effect
same,Activity,Rattus norvegicus [6],Active
same,Activity,RAW264.7 [7],Non-Toxic
same,inhibition,RAW264.7 [8],Tde
same,inhibition,RAW264.7 [9],Active
same,IC50,RAW264.7 [10],> 40 µM
same,inhibition at 10 µM,RAW264.7 [11],95.2%
same,inhibition,RAW264.7 [12],Active
same,Activity,Rattus norvegicus [13],Active
same,inhibition,RAW264.7 [14],Tde
same,Activity,RAW264.7 [15],inactive
same,Activity,Rattus norvegicus [16],Active
same,inhibition,RAW264.7 [17],Tde
same,Activity,RAW264.7 [18],Active
same,IC50,RAW264.7 [19],> 40 µM
